ChEMBL document CHEMBL1132183 (J Med Chem, 1999)

Assays:
[1] = target: Serotonin 2 (5-HT2) receptor (Rattus norvegicus, UniProt P30994+P08909+P14842); test: Displacement of [3H]ketanserin from rat brain 5-hydroxytryptamine 2 receptor
How it was run: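 Rat cerebral cortex membranes (male Sprague–Dawley) in Tris-HCl pH 7.4 with 10 μM pargiline and 0.1% ascorbic acid were incubated 20 min at 37 °C with 0.7–1.3 nM [3H]ketanserin (5-HT2A). Nonspecific binding was defined by 2 μM ketanserin. Bound label was counted after filtration, and Ki was derived by Cheng–Prusoff.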

[2] = target: T1, 5-hydroxytryptamine receptor 1A (Homo sapiens) (UniProt P08908); test: Concentration required to obtain 50% maximal stimulation of [35S]GTP gamma-S binding to human cloned 5-HT1A receptors of cell membranes from HeLa cells; format: functional
T1 sequence (whole entry): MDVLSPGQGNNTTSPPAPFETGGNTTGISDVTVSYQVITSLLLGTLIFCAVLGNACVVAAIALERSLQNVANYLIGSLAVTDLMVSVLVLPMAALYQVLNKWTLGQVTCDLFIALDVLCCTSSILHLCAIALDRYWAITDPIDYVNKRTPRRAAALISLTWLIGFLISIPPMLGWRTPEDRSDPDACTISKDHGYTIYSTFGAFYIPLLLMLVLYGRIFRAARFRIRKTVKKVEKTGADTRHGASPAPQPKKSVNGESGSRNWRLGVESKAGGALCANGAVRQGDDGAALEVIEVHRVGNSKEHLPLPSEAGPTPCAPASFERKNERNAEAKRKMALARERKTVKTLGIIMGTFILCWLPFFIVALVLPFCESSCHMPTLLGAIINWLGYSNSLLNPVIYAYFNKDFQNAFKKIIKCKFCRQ
How it was run: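 [35S]GTPγS binding in membranes of HeLa cells stably expressing human 5-HT1A, in 20 mM HEPES, 3 mM MgSO4, 120 mM NaCl pH 7.4. Preincubation 20 min at 30 °C with 30 μM GDP and drug (0.1 nM–100 μM), then 150–250 pM [35S]GTPγS for 30 min at 30 °C. Stimulation above basal was scaled to the 5-HT maximum (100%). Emax and pD2 came from curve fits; triplicate, 2–3 sessions.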

[3] = target: T2, Alpha-1A adrenergic receptor (Rattus norvegicus) (UniProt P43140); test: Eudisimic ratio(ER) is the antilog of the defference between the pKb and pD2 values against Alpha-1A adrenergic receptor subtype
T2 sequence (whole entry): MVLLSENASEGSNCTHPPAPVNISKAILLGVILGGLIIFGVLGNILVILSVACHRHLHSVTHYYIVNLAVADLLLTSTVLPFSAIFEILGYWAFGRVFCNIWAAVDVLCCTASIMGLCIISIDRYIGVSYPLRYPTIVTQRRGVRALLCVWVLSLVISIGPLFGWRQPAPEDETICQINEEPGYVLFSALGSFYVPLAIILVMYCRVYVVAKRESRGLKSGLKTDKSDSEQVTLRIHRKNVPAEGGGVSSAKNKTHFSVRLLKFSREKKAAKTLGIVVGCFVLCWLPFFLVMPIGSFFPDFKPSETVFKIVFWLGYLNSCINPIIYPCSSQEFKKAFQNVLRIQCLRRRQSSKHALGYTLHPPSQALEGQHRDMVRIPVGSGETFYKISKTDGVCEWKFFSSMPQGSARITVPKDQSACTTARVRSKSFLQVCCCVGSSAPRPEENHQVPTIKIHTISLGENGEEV
How it was run: (§1)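 Eudismic ratio is the antilog of the difference between the pKb (functional α1 tissue assays) or pD2 (5-HT1A [35S]GTPγS stimulation) of the eutomer and that of its distomer.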

[4] = target: T3, Alpha-1D adrenergic receptor (Rattus norvegicus) (UniProt P23944); test: Alpha-1D adrenergic receptor subtype blocking activity (antagonism) against (-)-noradrenaline-induced contraction of rat thoracic aorta.; format: functional, tissue-based
T3 sequence (whole entry): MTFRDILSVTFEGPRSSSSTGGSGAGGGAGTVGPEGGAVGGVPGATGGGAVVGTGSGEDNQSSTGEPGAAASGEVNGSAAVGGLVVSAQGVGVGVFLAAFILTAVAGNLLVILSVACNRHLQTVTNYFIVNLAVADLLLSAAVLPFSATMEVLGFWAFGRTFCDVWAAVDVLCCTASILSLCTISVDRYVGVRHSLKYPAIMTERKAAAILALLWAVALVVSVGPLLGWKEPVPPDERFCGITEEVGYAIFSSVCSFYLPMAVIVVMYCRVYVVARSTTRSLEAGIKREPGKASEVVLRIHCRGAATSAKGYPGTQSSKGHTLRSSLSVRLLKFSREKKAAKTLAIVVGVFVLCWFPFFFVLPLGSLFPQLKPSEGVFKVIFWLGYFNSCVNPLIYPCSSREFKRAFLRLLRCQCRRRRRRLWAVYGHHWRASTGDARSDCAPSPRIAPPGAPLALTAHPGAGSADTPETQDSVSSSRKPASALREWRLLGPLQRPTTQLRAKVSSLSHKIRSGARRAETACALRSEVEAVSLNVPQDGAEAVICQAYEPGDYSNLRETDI
How it was run: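 Helicoidal strips of rat thoracic aorta under 1 g tension, bath with 0.01 μM desipramine and 1 μM (±)-propranolol, equilibrated ≥1 h. Cumulative (–)-noradrenaline curves at 30-min intervals: first two discarded, third as control, fourth after 30-min antagonist exposure. pKb by Arunlakshana–Schild from EC50 dose ratios at 2–3 antagonist concentrations, each tested four times.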

[5] = target: T4, Alpha-1B adrenergic receptor (Rattus norvegicus) (UniProt P15823); test: Eudisimic ratio(ER) is the antilog of the defference between the pKb and pD2 values against alpha-1B-adrenoceptor subtype; format: functional; how it was run: as §1
T4 sequence (whole entry): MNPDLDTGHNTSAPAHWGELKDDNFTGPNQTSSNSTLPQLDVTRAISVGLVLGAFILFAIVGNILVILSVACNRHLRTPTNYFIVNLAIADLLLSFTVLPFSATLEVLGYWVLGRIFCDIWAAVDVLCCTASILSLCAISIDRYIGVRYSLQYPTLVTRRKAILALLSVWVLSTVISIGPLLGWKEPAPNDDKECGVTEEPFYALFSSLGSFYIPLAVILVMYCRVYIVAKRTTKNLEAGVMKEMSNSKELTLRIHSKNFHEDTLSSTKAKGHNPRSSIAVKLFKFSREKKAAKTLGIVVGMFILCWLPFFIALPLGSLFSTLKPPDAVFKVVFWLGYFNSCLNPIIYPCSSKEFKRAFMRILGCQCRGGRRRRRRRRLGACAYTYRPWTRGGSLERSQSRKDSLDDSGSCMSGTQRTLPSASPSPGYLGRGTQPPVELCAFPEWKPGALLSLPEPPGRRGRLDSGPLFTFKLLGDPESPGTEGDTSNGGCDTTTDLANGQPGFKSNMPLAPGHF

[6] = target: T2, Alpha-1A adrenergic receptor (Rattus norvegicus); test: Eudisimic ratio(ER) is the antilog of the defference between the pKb and pD2 values against Alpha-1A adrenergic receptor; how it was run: as §1
[7] = target: T1, 5-hydroxytryptamine receptor 1A (Homo sapiens); test: Eudisimic ratio(ER) is the antilog of the defference between the pKb and pD2 values against 5-hydroxytryptamine 1A receptor; format: functional; how it was run: as §1
[8] = target: T3, Alpha-1D adrenergic receptor (Rattus norvegicus); test: Eudisimic ratio(ER) is the antilog of the defference between the pKb and pD2 values against alpha-1D-adrenoceptor subtype; format: functional; how it was run: as §1

Structure (SMILES) | Log Ki [1] | pD2 [2] | ER [3] | pKb [4] | ER [5] | ER [6] | ER [7] | ER [8]
O[C@H]1[C@@H](NC[C@H]2COc3ccccc3O2)CC[C@@H]1Oc1ccccc1 | < -6 | 7.3 | 3 | 6.92 | 11 | – | – | –
O[C@H]1[C@@H](NC[C@@H]2COc3ccccc3O2)CC[C@@H]1Oc1ccccc1 | – | 7.96 | – | 6.65 | – | – | – | –
O[C@@H]1[C@H](NC[C@H]2COc3ccccc3O2)CC[C@H]1Oc1ccccc1 | < -6 | 5.87 | – | 8.17 | 49 | > 35 | 123 | 33
O[C@@H]1[C@H](NC[C@@H]2COc3ccccc3O2)CC[C@H]1Oc1ccccc1 | – | 5.87 | – | 7.78 | – | – | – | –
